Most compounds without a hit are left out; they make up all but 9.3% or so of the library.
PostGolgi ctrl: growth inhibition of yeast control strain, primary screen, counter-screen for post-Golgi transport modulator project; efflux-deficient yeast background strain, growth absorbance A615, 16 h; inhibition, % at 10 µM; 98,000 compounds, 5% hits; AID 738, 2007
D1 allo mod: D1 CRE-luciferase signal change, two-sided – cell-based, HEK293 D1, dopamine EC30, D1 allosteric modulator project, primary screen. B-score at 10 µM. D(1A) dopamine receptor (Homo sapiens), P21728. dopamine EC30 potentiation; actives deviate in either direction. 58,000 compounds, 5.9% hits;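 active = luminescence count or its row- and column-corrected plate score outside the 99.7% band of the plate's sample wells, on either side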
PostGolgi yeast: phenotypic screen on post-Golgi transport, primary screen. post-Golgi transport phenotypic cell assay. inhibition, % at 10 µM. 98,000 compounds, 0.9% hits;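 note: yeast cells grown in 1536-well plates; yeast grown about 18 h at 30C before absorbance read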
tolC growth inh: growth inhibitors of E. coli tolC mutant, primary screen, strain BW25113 ΔtolC::kan, 384-well | OD615 | growth inhibition, % at 10 µM (by protocol) | 65,000 compounds, 2.2% hits | AID 573, 2007;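 active = growth inhibition at or above a cutoff equal to the mean over every tested compound plus 3 SD, cut at about 60% in these data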;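 note: growth measured after 20 h incubation at 37 °C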
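Test system: tolC-deleted E. coli BW25113 | Medium: LB with kanamycin 50 µg/mL | Compound dosing: Single concentration, 10 µM final per compound | Schedule: 37 °C, 20 h exposure | Measured by: OD at 615 nm | Evaluation: Percent growth inhibition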
Ecoli WT expand: growth inhibitors of wild-type E. coli, primary screen, strain BW25113, expanded library, OD600; OD600 absorbance; growth inhibition, % at 100 µM; 98,000 compounds, 0.15% hits; AID 710, 2007;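 active = growth inhibition above about 50% at one test dose, limit read from the data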;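 note: growth measured after 20 h incubation at 37 °C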
hDAT+cocaine: changed hDAT dopamine uptake under cocaine IC80, either direction, primary screen, cocaine antagonist project, cell-based, LLC-PK1 hDAT, [14C]-dopamine uptake, MLSMR; AID 449768, 2010; Sodium-dependent dopamine transporter (Homo sapiens), Q01959; B-score at 10 µM; LLC-PK1 hDAT cells, [14C]-dopamine uptake with cocaine IC80; actives deviate in either direction; 110,000 compounds, 1.3% hits;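 active = Z score or B-score, a plate-position-corrected score, falls beyond the plate's 99.7% confidence bounds, in either direction; inactive = both scores lie inside the 99.7% bounds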;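 note: scored against the spread of the other compound wells on the same plate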
Target sequence (Q01959 whole entry, looked up): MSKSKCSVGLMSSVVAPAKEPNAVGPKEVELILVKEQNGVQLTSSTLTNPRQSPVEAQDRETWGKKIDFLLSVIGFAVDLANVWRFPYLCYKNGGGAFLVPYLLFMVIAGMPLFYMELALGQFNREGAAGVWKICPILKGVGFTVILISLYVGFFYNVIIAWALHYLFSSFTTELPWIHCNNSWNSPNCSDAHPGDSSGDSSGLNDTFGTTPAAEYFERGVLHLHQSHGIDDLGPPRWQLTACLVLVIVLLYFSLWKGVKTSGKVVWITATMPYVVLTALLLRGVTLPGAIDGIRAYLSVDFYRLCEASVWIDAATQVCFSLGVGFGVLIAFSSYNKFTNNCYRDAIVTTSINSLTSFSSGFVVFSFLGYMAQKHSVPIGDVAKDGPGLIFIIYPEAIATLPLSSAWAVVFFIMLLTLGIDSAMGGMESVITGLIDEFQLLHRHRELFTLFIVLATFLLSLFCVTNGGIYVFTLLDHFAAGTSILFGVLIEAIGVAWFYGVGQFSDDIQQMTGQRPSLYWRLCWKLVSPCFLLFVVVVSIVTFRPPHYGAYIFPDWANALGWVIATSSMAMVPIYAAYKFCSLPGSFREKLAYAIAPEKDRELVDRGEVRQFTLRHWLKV
The depositor's hits bear a star. Cut-off read from the data, not from the text of the source, unless noted: active = inhibition above about 30%; inactive = the rest.

`CC(=O)OC1(C(F)(F)F)Oc2ccccc2NC1=O` (configuration not stated) gave PostGolgi ctrl 44*, D1 allo mod -1.3, PostGolgi yeast 13, tolC growth inh -14, Ecoli WT expand 0 and hDAT+cocaine -0.79.
For COc1ccccc1N/C(=N/S(=O)(=O)c1ccc(C)cc1)c1ccc(Cl)cc1 the results were PostGolgi ctrl 25, PostGolgi yeast -3, Ecoli WT expand -19 and hDAT+cocaine 0.003.
Screening COc1ccc(C2N=C(c3ccccc3)C(C)(C)N2O)cc1OC (configuration not stated) returned PostGolgi ctrl 0, D1 allo mod -0.1, PostGolgi yeast -6, tolC growth inh -8, Ecoli WT expand -3 and hDAT+cocaine 1.4.
`Cc1sc(NC(=O)c2ccco2)c(CN2CCN(c3ccc(F)cc3)CC2)c1C` gave PostGolgi ctrl 4, PostGolgi yeast 5, Ecoli WT expand -3 and hDAT+cocaine -0.071.
For O=C(Nc1ncc(Cc2ccccc2)s1)C1COc2ccccc2O1 (configuration not stated) the results were PostGolgi ctrl 7, PostGolgi yeast -7, Ecoli WT expand -11 and hDAT+cocaine 0.074.
For CSc1nnc2c(n1)OC(C1CC=C(C)CC1)Nc1ccccc1-2 (configuration not stated) the results were D1 allo mod 0.15 and tolC growth inh -3.
Screening O=S(=O)(NCCn1ccc2ccccc21)c1ccccc1 returned PostGolgi ctrl 14, PostGolgi yeast -3, Ecoli WT expand 2 and hDAT+cocaine -0.45.
Screening Fc1ccc(-c2noc(C3CCN(Cc4cccnc4)CC3)n2)cc1 returned PostGolgi ctrl 35*, PostGolgi yeast 84*, tolC growth inh -4, Ecoli WT expand 6 and hDAT+cocaine 0.87.
Screening CC1(C)NC(C)(C)c2nonc2/C1=N\O returned PostGolgi ctrl 7, D1 allo mod 1.9, PostGolgi yeast -8, tolC growth inh -11, Ecoli WT expand -4 and hDAT+cocaine 2.8*.
Screening CCCCOc1ccc(Cl)cc1CSc1n[nH]c(C)n1 returned PostGolgi ctrl 13, PostGolgi yeast -17, Ecoli WT expand 1 and hDAT+cocaine -1.5.
For Cc1csc(SCC(=O)c2cc(C)n(Cc3cccs3)c2C)n1 the results were PostGolgi ctrl 12, D1 allo mod -5.2*, PostGolgi yeast -14, tolC growth inh 36, Ecoli WT expand -14 and hDAT+cocaine -0.026.
COc1cccc(-c2csc(N3CCN(S(=O)(=O)c4ccc(F)cc4)CC3)n2)c1 was read as PostGolgi ctrl 37*, PostGolgi yeast -1, tolC growth inh -7, Ecoli WT expand -20 and hDAT+cocaine 0.1.
For COC(C[C@@H]1O[C@@H]1[C@@H](O)COCc1ccccc1)OC the results were hDAT+cocaine 0.91.
COCCNc1oc(-c2ccc(Cl)cc2)nc1C#N was read as PostGolgi ctrl 3, D1 allo mod 0.62, PostGolgi yeast 6, tolC growth inh -1, Ecoli WT expand 8 and hDAT+cocaine 0.53.
For Cc1ccc(CNC(=O)c2cc3c(-c4ccc(Cl)cc4)nn(C)c3s2)o1 the results were PostGolgi ctrl 53*, D1 allo mod -0.11, PostGolgi yeast -7, tolC growth inh 16, Ecoli WT expand -8 and hDAT+cocaine 0.69.
For CCOC(=O)N1CCN(CC(O)COc2ccccc2C(C)CC)CC1 (configuration not stated) the results were PostGolgi ctrl 26, D1 allo mod -0.079, PostGolgi yeast 50*, tolC growth inh -7, Ecoli WT expand 2 and hDAT+cocaine 0.85.
CCN(CC)C(=O)CSc1nnc(CNc2ccc(F)cc2)o1 was read as PostGolgi ctrl 2, PostGolgi yeast 2, Ecoli WT expand 0 and hDAT+cocaine 0.59.
Screening COc1ccc2nc(NC(=O)c3ccoc3C)sc2c1 returned PostGolgi ctrl 9, D1 allo mod -4.3*, PostGolgi yeast -2, tolC growth inh -13, Ecoli WT expand -11 and hDAT+cocaine 0.17.
Cc1ccccc1-c1nc(CN2CCC(C(=O)NCCC3=CCCCC3)CC2)c(C)o1 was read as PostGolgi ctrl 9, D1 allo mod 1.2, PostGolgi yeast 2, tolC growth inh 65*, Ecoli WT expand 16 and hDAT+cocaine 0.037.
For COc1ccc(S(=O)(=O)CCC(=O)O)cc1 the results were PostGolgi ctrl 34*, D1 allo mod -0.11, PostGolgi yeast 1, tolC growth inh -5, Ecoli WT expand -3 and hDAT+cocaine 0.001.
For Cn1c(C(=O)N2CCCC2)cc2c(=O)n(C)c3ccccc3c21 the results were PostGolgi ctrl -4, D1 allo mod 0.08, PostGolgi yeast 7, tolC growth inh 11, Ecoli WT expand 4 and hDAT+cocaine 0.83.
COc1ccc(-c2nc(Cn3c(SCc4ccc(F)cc4)nc4ccncc43)c(C)o2)cc1OC was read as PostGolgi ctrl 11, PostGolgi yeast -9, Ecoli WT expand -6 and hDAT+cocaine 3.1*.
Screening COC(=O)c1sccc1-c1ccc(C(=O)Nc2cccc(Cl)c2)o1 returned PostGolgi ctrl 46*, PostGolgi yeast -2, Ecoli WT expand -10 and hDAT+cocaine -1.7.
`CC(C)CC(c1nnnn1CC1CCCO1)N1CCN(c2cccc(Cl)c2)CC1` (configuration not stated) gave PostGolgi ctrl 34*, D1 allo mod -0.36, PostGolgi yeast 4, tolC growth inh -12, Ecoli WT expand 7 and hDAT+cocaine 0.0056.
Screening Cc1ccc(S(=O)(=O)N/N=C2/CC(c3ccccc3)Oc3ccccc32)cc1 (configuration not stated) returned PostGolgi ctrl 33*, PostGolgi yeast 10, Ecoli WT expand -7 and hDAT+cocaine -0.024.
Cc1nn(-c2nc3ccccc3[nH]2)c(N)c1-c1ccc(Cl)cc1 was read as PostGolgi ctrl 72*, PostGolgi yeast -2, Ecoli WT expand -8 and hDAT+cocaine -0.78.
Screening COc1ccccc1NC(=O)COc1cc(C)nc(C(C)C)n1 returned PostGolgi ctrl 38*, PostGolgi yeast 10, Ecoli WT expand -11 and hDAT+cocaine 0.052.
O=C(CC1NC(=O)NC1=O)Nc1ccc(Cl)cc1 (configuration not stated) was read as PostGolgi ctrl 10, PostGolgi yeast -9, Ecoli WT expand 1 and hDAT+cocaine -0.0074.
Screening O=c1c2ccccc2nc(-c2ccoc2)n1CCc1ccccc1 returned PostGolgi ctrl 41*, D1 allo mod -0.13, PostGolgi yeast -1, tolC growth inh 22, Ecoli WT expand -6 and hDAT+cocaine -0.04.
COC(=O)c1cc(Br)c(=O)n(Cc2cccnc2)c1 was read as PostGolgi ctrl 0, D1 allo mod 0.13, PostGolgi yeast -6, tolC growth inh -1, Ecoli WT expand 1 and hDAT+cocaine -1.1.
Screening O=C(NCCc1ccc(Cl)cc1)Nc1cccc(Cl)c1 returned PostGolgi ctrl 34*, PostGolgi yeast 5, Ecoli WT expand -2 and hDAT+cocaine 1.6.
Screening CC(NC(=O)C(NC(=O)C1CCCN1C(=O)OC(C)(C)C)C(C)C)C(N)=O (configuration not stated) returned PostGolgi ctrl 2, D1 allo mod 0.13, PostGolgi yeast -1, tolC growth inh -17, Ecoli WT expand 5 and hDAT+cocaine 0.071.

High-throughput results: PubChem, several laboratories
